Shown are actives, neighbours in structure and some others; about 3.1% of the full set was active somewhere.
NS3 helicase inh: HCV NS3 helicase inhibition. inhibition, % at 10.9 µM. AID 1800. NS3 helicase DNA unwinding, Cy5 molecular beacon fluorescence. hit rate 0.56% among 290,000;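 active means inhibition above the mean of all tested compounds plus 3 SD, set per campaign, cut at about 35% in these data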;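 further: 0% = DMSO wells and 100% = thioflavine S control wells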
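Control set: DMSO versus 110 µM thioflavine S; Material: NS3 helicase fragment of HCV; Measured by: Cy5 fluorescence at 0 and 60 min, beacon hairpin quenching; Read-out basis: percent inhibition from t60/t0 fluorescence ratio; Times: reaction time 60 min, 25 °C; Repeats: single replicate; Compound dosing: single dose, 10.9 µM nominal final, DMSO 0.8% final.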
SUMO HTRF inh: inhibitors of human SUMOylation (UBC9). HTRF SUMOylation assay, SAE1/SAE2 + UBC9, in vitro. inhibition, % at 35 µM. hit rate 0.36% among 290,000; in the data active means inhibition above about 50%, passing the limit was not always enough
Target sequence (P63279 whole entry, looked up): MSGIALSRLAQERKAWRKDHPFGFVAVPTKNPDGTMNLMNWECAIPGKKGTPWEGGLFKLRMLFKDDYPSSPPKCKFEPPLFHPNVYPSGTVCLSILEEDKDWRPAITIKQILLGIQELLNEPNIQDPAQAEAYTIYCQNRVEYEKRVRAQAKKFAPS
PHOSPHO1 inh: inhibitors of human PHOSPHO1 phosphatase | AID 1565 | Q8TCT1 | hit rate 1.1% among 290,000 | inhibition, % at 13.3 µM | recombinant PHOSPHO1, absorbance phosphatase assay; in the data active means inhibition above about 60%
Target sequence (Q8TCT1 whole entry, looked up): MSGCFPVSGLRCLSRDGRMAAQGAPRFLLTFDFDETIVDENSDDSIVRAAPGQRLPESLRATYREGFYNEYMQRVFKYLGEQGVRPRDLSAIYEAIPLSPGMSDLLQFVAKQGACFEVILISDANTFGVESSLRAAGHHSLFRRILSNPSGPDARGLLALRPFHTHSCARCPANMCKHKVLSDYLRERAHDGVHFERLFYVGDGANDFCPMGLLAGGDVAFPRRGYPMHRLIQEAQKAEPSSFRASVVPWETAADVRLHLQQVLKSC
core dimer inh: HCV core protein dimerization inhibition; TR-FRET GST/Flag-core106 dimerization, 1536-well; inhibition, % at 5 µM; hit rate 0.33% among 300,000; AID 1899;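 active means inhibition above the mean of all tested compounds plus 3 SD, set per screening campaign, cut at about 45% in these data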
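Material: Tagged HCV core106 pair (GST and Flag) | Amount: GST-core106 13.5 nM, Flag-core106 17 nM | Medium: KF-containing HEPES buffer, pH 7.45, DTT, CHAPS, BSA | Reagent: Eu donor and XL665 acceptor anti-tag antibodies | Schedule: 4 h at 22.5 °C | Technique: Time-resolved FRET, ex 340 nm, em 617 and 671 nm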
VIM-2 inhibitor: blocks Pseudomonas aeruginosa VIM-2 metallo-beta-lactamase | purified VIM-2, nitrocefin hydrolysis, epi-absorbance fluorescence | inhibition, % at 5.6 µM | hit rate 0.89% among 290,000 | AID 1527;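 active means inhibition above the mean of all tested compounds plus 3 SD, cutoff set per screening run, cut at about 7.5% in these data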;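 further: red hydrolysis product quenches plate fluorescence so inhibitors raise well fluorescence; 0% = enzyme with DMSO and 100% = DMSO without enzyme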
IMP-1 inh-1: blocks Pseudomonas aeruginosa IMP-1 metallo-beta-lactamase; purified IMP-1, nitrocefin hydrolysis, epi-absorbance fluorescence; hit rate 0.45% among 290,000; AID 1556; inhibition, % at 5.6 µM;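 active means inhibition above the mean plus 3 SD of all compounds in the same screening run, cut at about 4.5% in these data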;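 further: 0% = IMP-1 with DMSO and 100% = DMSO wells lacking enzyme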
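System: purified IMP-1 / Input: IMP-1 dispensed at 0.2 nM / Medium: 50 mM HEPES pH 7.1, 50 µM ZnSO4, 0.05% Brij 35 / Timing: 15 min enzyme–compound preincubation, then 25 min nitrocefin reaction, 25 °C / Technique: plate fluorescence quenching by hydrolysis product, ex 480/em 530 nm / Repeats: singlicate testing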
IMP-1 inh-2: IMP-1 inhibition, counter-screen for VIM-2 inhibitors. shares compounds with VIM-2 inhibitor. inhibition, % at 5.6 µM. purified IMP-1, nitrocefin hydrolysis, epi-absorbance fluorescence. AID 1856. 1,300 tested, under 10 active; call rule not given here;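 further: 0% = enzyme with vehicle and 100% = vehicle without enzyme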
VIM-2 FRET ctr: counter-screen for VIM-2 inhibitors: epi-absorbance artifacts via FRET; shares compounds with VIM-2 inhibitor; purified VIM-2, CCF2 FRET substrate hydrolysis; inhibition, % at 5.6 µM; hit rate 23% among 1,300;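 active means inhibition above the mean of all tested compounds plus 3 SD, cut at about 19% in these data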;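 further: 0% = VIM-2 plus DMSO and 100% = no enzyme wells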
TEM-1 inh: selectivity counter-screen for VIM-2 inhibitors: E. coli TEM-1 inhibitors; hit rate 3% among 1,300; inhibition, % at 5.6 µM; shares compounds with VIM-2 inhibitor; Purified TEM-1, nitrocefin hydrolysis, epi-absorbance fluorescence;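 active means inhibition above that campaign's mean inhibition plus 3 SD, cut at about 0.46% in these data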;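 further: 0% = TEM-1 with DMSO and 100% = TEM-1 with 100 µM potassium clavulanate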
Target sequence (P62593 whole entry, looked up): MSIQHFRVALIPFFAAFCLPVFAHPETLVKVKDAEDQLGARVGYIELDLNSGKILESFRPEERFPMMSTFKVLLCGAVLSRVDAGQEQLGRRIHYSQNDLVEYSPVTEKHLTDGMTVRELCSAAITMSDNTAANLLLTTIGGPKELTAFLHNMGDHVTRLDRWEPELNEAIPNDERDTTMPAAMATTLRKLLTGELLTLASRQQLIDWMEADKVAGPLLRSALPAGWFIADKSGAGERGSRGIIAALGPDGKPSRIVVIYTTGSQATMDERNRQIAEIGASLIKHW
VIM-2 inh conf: confirmation of P. aeruginosa VIM-2 metallo-beta-lactamase inhibitors; shares compounds with VIM-2 inhibitor; purified VIM-2, nitrocefin hydrolysis, epi-absorbance; inhibition, % at 5.6 µM; hit rate 96% among 1,300;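 active means inhibition of the VIM-2 beta-lactamase enzyme above about 11% from the earlier first-round screen, limit read from the data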;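 further: 0% = VIM-2 with DMSO and 100% = buffer wells without enzyme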
The depositor's hits bear a star; nt = no result shown.

SMILES	NS3 helicase inh	SUMO HTRF inh	PHOSPHO1 inh	core dimer inh	VIM-2 inhibitor	IMP-1 inh-1	IMP-1 inh-2	VIM-2 FRET ctr	TEM-1 inh	VIM-2 inh conf
CCOc1ccccc1C(=O)Nc1ccc(S(=O)(=O)N2CCN(C)CC2)cc1	-17.0	3.9	48.9	nt	17.5*	-2.5	-1.4	5.4	-5.8	31.4*
CC1C(=O)N2CCCc3cc(NC(=O)COc4ccc(Cl)cc4)cc1c32 (stereo unspecified)	nt	nt	nt	0.9	nt	nt	nt	nt	nt	nt
CCCn1c2ccc(C)cc2c2nnc(SCCN3CCOCC3)nc21	-13.4	-6.0	44.8	-0.1	16.7*	-1.1	-2.8	3.5	-6.7	27.3*
COc1ccc(NC2CCCN(C(=O)CCc3ccncc3)C2)cc1OC (stereo unspecified)	12.2	-5.9	27.9	-5.8	-2.1	-5.2	nt	nt	nt	nt
Cc1cc(C(=O)Nc2sc3c(c2C#N)CCC(C(C)(C)C)C3)no1 (stereo unspecified)	-3.0	12.3	40.4	8.7	-2.5	-2.8	nt	nt	nt	nt
CN1CCN(c2ccccc2NC(=O)c2sc3ccccc3c2Cl)CC1	-38.5	11.7	24.6	3.0	16.0*	-2.3	-1.5	-0.2	-7.4	39.5*
CCCC[n+]1ccn(-c2nc3ccccc3nc2[N-]S(=O)(=O)c2ccccc2)c1	7.7	-5.0	-8.3	4.4	1.4	-0.6	nt	nt	nt	nt
O=C(NCCCN1CCCC1)c1cc2c(Cl)nc3ccccc3c2s1	-0.7	24.1	-16.5	-1.8	22.4*	0.1	-2.0	9.1	-6.6	34.8*
O=C(COc1ccccc1Cl)NC(=S)Nc1ccccc1N1CCCC1	-9.4	26.1	-20.1	-5.1	18.2*	-1.2	-2.3	20.0*	-6.5	5.2
CCOc1ccc2nc(NC(=O)Cn3[nH]c(=O)c4ccccc4c3=O)sc2c1	13.6	12.7	-5.9	18.5	-5.0	-2.0	nt	nt	nt	nt
CN(CCO)c1ccc(-c2nn(C)c(=O)c3ccccc23)cc1[N+](=O)[O-]	2.1	-3.9	-5.9	-2.6	17.5*	-4.2	-4.4	-1.1	-8.0	41.3*
Cc1ccc(C(=O)N/N=C\c2ccc(-c3ccc([N+](=O)[O-])cc3)o2)cn1	21.3	27.6	-3.6	0.8	-1.8	-1.0	nt	nt	nt	nt
CCCC(c1c(C)n(C)n(-c2ccccc2)c1=O)c1c(C)n(C)n(-c2ccccc2)c1=O	-2.7	1.5	10.7	-0.2	-2.8	-1.4	nt	nt	nt	nt
O=C(CSc1nnc(NC(=O)c2ccccc2F)s1)NCc1ccco1	4.4	7.9	42.8	-3.4	41.1*	-1.2	-3.4	68.4*	-6.3	48.8*
O=C1OC(c2ccccc2)=N/C1=C\C=C\c1ccccc1[N+](=O)[O-]	17.1	16.0	-4.4	41.4	16.4*	2.9	-1.9	30.2*	-1.9	9.9*
Cc1ccc(OS(=O)(=O)c2c(C)nn(C)c2Cl)c(C)c1	-4.0	2.4	38.1	-5.7	-0.4	-1.1	nt	nt	nt	nt
CC1CCN(CCCNC(=O)c2cc3c(Cl)nc4ccccc4c3s2)CC1	-22.8	25.1	-0.7	-2.8	23.2*	0.5	-2.3	8.6	-4.1	32.4*
CCOC(=O)N1CCN(Cc2cc(=O)oc3cc4c(cc23)CCC4)CC1	-1.9	-7.3	-6.8	6.0	0.2	-2.3	nt	nt	nt	nt
CCOC(=O)c1[nH]c(C(=O)O)c(CCC(=O)OC)c1C	4.6	13.4	50.0	-3.2	21.7*	1.5	1.1	49.2*	-5.5	32.0*
COC(=O)c1c(-c2ccncc2)csc1NC(=O)c1ccoc1C	-11.2	-3.6	33.4	4.0	50.2*	-1.1	-2.8	-5.0	-5.5	73.9*
CCCc1nn(C)c2c(=O)[nH]c(-c3cc(S(=O)(=O)N4CCN(C)CC4)ccc3OCC)nc12	-50.2	3.8	-0.5	-1.5	17.4*	-1.7	-2.8	3.6	-7.2	25.5*
O=C(NCc1cccnc1)c1ccc(Br)o1	nt	nt	nt	-5.5	nt	nt	nt	nt	nt	nt
Cc1c(Cl)cccc1NC(=S)NCc1cccn1C	2.5	10.3	12.1	7.5	-2.6	-0.6	nt	nt	nt	nt
COc1ccc(C2/C(=C(/O)c3ccc(F)cc3)C(=O)C(=O)N2CCCN2CCOCC2)cc1OC (stereo unspecified)	5.1	1.9	2.6	-2.0	0.8	0.8	nt	nt	nt	nt
COc1ccc(C(=O)CSc2nc(-c3ccccn3)nc(C)c2Cl)cc1	8.7	15.7	12.9	5.9	28.9*	-4.5	-4.6	-26.1	-6.0	61.0*
SMILES	NS3 helicase inh	SUMO HTRF inh	PHOSPHO1 inh	core dimer inh	VIM-2 inhibitor	IMP-1 inh-1	IMP-1 inh-2	VIM-2 FRET ctr	TEM-1 inh	VIM-2 inh conf
O=P(O)(O)c1ccccc1OCCOCCOCCOCCOc1ccccc1P(=O)(O)O	3.1	23.9	1.7	-4.0	30.9*	-4.1	-2.4	59.9*	-3.8	44.4*
CCOCCc1nnc(NC(=O)CCS(=O)(=O)c2ccccc2)s1	2.1	-5.9	15.0	-11.3	12.4*	-1.1	-2.2	16.9	-2.7	14.4*
CCOC(=O)N=S(N)(=O)c1ccc(Cl)cc1 (stereo unspecified)	4.1	-1.3	15.4	-0.9	15.5*	0.3	1.4	32.5*	-4.5	26.4*
S=c1[nH]nc(-c2cnccn2)n1-c1ccccc1	-4.2	8.0	-26.6	-5.2	2.7	-2.9	nt	nt	nt	nt
CCN1CCN(C(=O)C2CCC(=O)N(Cc3cccc(C(F)(F)F)c3)C2)CC1 (stereo unspecified)	-0.1	17.4	33.5	1.9	26.9*	-1.4	-4.3	-1.4	-6.1	1.9
Cc1ccc(CN(C)C(=O)CCc2nc3sc4c(c3c(=O)[nH]2)CCCC4)o1	2.3	1.2	6.1	16.7	0.6	-0.7	nt	nt	nt	nt
CCOc1ccc2nc3sc(C(=O)N4CCN(C)CC4)c(N)c3cc2c1	-0.7	20.8	-16.3	-16.3	3.7	-5.2	nt	nt	nt	nt
Cc1nc2ccccc2c2oc(C(=O)NCCN3CCN(C)CC3)cc12	10.3	-0.5	-2.3	-4.3	41.8*	-5.6	-4.1	0.8	-8.4	53.4*
Cc1ccc2c(c1)c1nnc(SCC(=O)NC3CC3)nc1n2C	0.4	-1.3	-5.0	-1.2	16.6*	-2.6	-1.9	-0.9	-4.7	27.9*
Cc1cccc(N2CC(O)(c3cccs3)[N+]3=C2CCCC3)c1 (stereo unspecified)	4.5	10.5	-14.1	0.8	-1.5	-2.3	nt	nt	nt	nt
CCc1ccc(N2CC(C(=O)Nc3ccc4c(c3)OCCO4)CC2=O)cc1 (stereo unspecified)	1.6	-5.2	32.0	-7.0	-4.4	-1.7	nt	nt	nt	nt
Cc1cc(NC(=O)c2c(-c3c(F)cccc3Cl)noc2C)no1	8.4	8.8	24.6	1.5	-3.2	-4.8	nt	nt	nt	nt
